Measured values as given in ChEMBL document CHEMBL5385911, “Exploring the Dispersion and Electrostatic Components in Arene-Arene Interactions between Ligands and G4 DNA to Develop G4-Ligands” (J Med Chem, 2024).
In brackets after ≈: the same amount, converted by molar mass. Activity calls are given as the source filed them. The rule behind the calls is not given here.

Experiments:
Quadruplex DNA [1] = experiment: Stabilization of 5'-FAM and 3'-TAMRA labelled c-Myc G4-quadruplex Pu24T DNA (unknown origin) assessed as increase in thermal stability of DNA structure at 5 to 40 equiv. by FRET melting assay; details: dose 5-40 equiv
[2] = Stabilization of double stranded PEPu24T mut DNA (unknown origin) assessed as inhibition of Taq DNA polymerase activity by measuring reduction in full length DNA product at 6 uM pretreated for 10 mins followed by incubation with dNTPs for 15 mins by PAGE analysis; details: time 25.0 min
In short: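 Non-G4 control template: TET-labelled 25 nt primer (1 μM final) annealed to mutated PEPu24T mut (1.25 μM final) in 100 mM KCl. 40 nM template, Taq buffer pH 8.8, 25 mM MgCl2, 0.05 U Taq. Compound on ice 10 min, then 100 μM dNTPs at 37 °C 15 min. Denaturing PAGE; full-length product as % of no-compound sample.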

Quadruplex DNA [3] = experiment: Stabilization of G4-quadruplex PEPu24T DNA (unknown origin) assessed as inhibition of Taq DNA polymerase activity by measuring reduction in full length DNA product at 0.048 to 6 uM pretreated for 10 mins followed by incubation with dNTPs for 15 mins by PAGE analysis; format: nucleic-acid assay; details: dose 0.048-6 µM, time 25.0 min
In short: (§1)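 Template made by annealing TET-labelled 25 nt primer (1 μM final) to PEPu24T (1.25 μM final) in 100 mM KCl. Reaction: 40 nM template, Taq buffer pH 8.8 with 50 mM KCl, 25 mM MgCl2, 0.05 U Taq. Compound preincubated on ice 10 min; dNTPs (100 μM) added, 37 °C 15 min. Denaturing 12% urea/formamide PAGE; full-length product expressed as % of no-compound sample; SD of ≥2 independent experiments.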

Quadruplex DNA [4] = experiment: Stabilization of fluorescently labelled c-Myc G4-quadruplex Pu22 DNA (unknown origin) assessed as increase in thermal stability of DNA structure at 5 to 40 equiv. by FRET melting assay; format: nucleic-acid assay; details: dose 5-40 equiv
In short: (§2)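 Pu22 (FAM/TAMRA, 0.2 μM), folded in 10 mM lithium cacodylate pH 7.4, 2 mM KCl, 98 mM LiCl. Ligand at 5, 10, 25 or 40 equivalents. Heated 10–95 °C; donor emission at 516 nm (excitation 492 nm) normalized. Tm taken at 0.5 normalized emission; ΔTm is Tm with ligand minus Tm without ligand. Duplicate wells.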

Quadruplex DNA [5] = experiment: Stabilization of fluorescently labelled c-Myc G4-quadruplex Pu22 DNA (unknown origin) assessed as increase in thermal stability of DNA structure at 40 equiv. by FRET melting assay; format: nucleic-acid assay
In short: as §2

[6] = Solubility of the compound at pH 7.4; format: physicochemical; details: buffer
Quadruplex DNA [7] = experiment: Stabilization of G4-quadruplex PEPu24T DNA (unknown origin) assessed as inhibition of Taq DNA polymerase activity by measuring full length DNA product at 0.24 uM pretreated for 10 mins followed by incubation with dNTPs for 15 mins by PAGE analysis; format: nucleic-acid assay; design: scale not given: the % may be the effect or the level left; details: time 25.0 min
In short: as §1

SMILES: Cc1cc(NCCCN(C)C)nc(Nc2nc3ccccc3nc2C)n1
- Activity (Quadruplex DNA [1]): Active
- Activity [2]: inactive
- Activity (Quadruplex DNA [3]): Active
- Activity (Quadruplex DNA [4]): Active

SMILES: Cc1cc(NCCCN(C)C)nc(Nc2nc(C)c3ccccc3n2)n1
- Activity (Quadruplex DNA [1]): Active
- Activity [2]: inactive
- Activity (Quadruplex DNA [5]): Active

SMILES: Cc1ccc2nc(Nc3nc(C)cc(NCCCN(C)C)n3)nc(C)c2c1
- solubility [6]: 858 µM (≈ 314 µg/mL)
- Activity (Quadruplex DNA [1]): Active
- Activity (Quadruplex DNA [7]): 30%
- Activity [2]: inactive
- Activity (Quadruplex DNA [5]): Active

SMILES: COc1ccc2nc(Nc3nc(C)cc(C)n3)nc(C)c2c1
- solubility [6]: 134 µM (≈ 39.6 µg/mL)
- Activity [2]: inactive

SMILES: Cc1cc(NCCCN(C)C)nc(Nc2ncc3ccccc3n2)n1
- solubility [6]: 858 µM (≈ 290 µg/mL)
- Activity (Quadruplex DNA [1]): Active
- Activity (Quadruplex DNA [7]): 65%
- Activity [2]: inactive

SMILES: Cc1cc(NCCCN(C)C)nc(Nc2nc3cc(C)c(C)cc3nc2C)n1
- Activity (Quadruplex DNA [1]): Active
- Activity [2]: inactive
- Activity (Quadruplex DNA [3]): Active
- Activity (Quadruplex DNA [4]): Active

SMILES: Cc1cc(C)nc(Nc2nc(C)c3ccccc3n2)n1
- solubility [6]: 134 µM (≈ 35.6 µg/mL)
- Activity [2]: inactive
